STAT3 act: increases IL-6 driven STAT3 reporter signal; U3A cells, IL-6 STAT3-luciferase reporter, luminescence; 100% = signal with IL-6 EC80 alone; activation (% of control), % at 5.6 µM; 190,000 tested, 0.91% active;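 active = activation above the screen-wide mean of compound activation plus 3 SD, cut at about 130% in these data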;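 note: 0% = background luminescence of wells with medium and substrate only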
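Assay system – human STAT1-deficient U3A cells with stable STAT3-luciferase reporter · Also added – IL-6 (33 ng/mL) · Schedule – compound 1 h, then IL-6 6 h at 37 °C · Technique – reporter luminescence signal · Evaluation – % activation versus median of IL-6-stimulated wells · Benchmarks – IL-6-only wells as 100% reference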
TRAIL sens C8: caspase-8 TRAIL sensitization. NB7+C8 cells + TRAIL, ATPlite viability luminescence. inhibition (viability loss, TRAIL sensitization), % at 10 µM. 360,000 tested, 1% active. AID 624354;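 active = compounds causing at least 50% loss of cell viability in the single-dose screen, relative to plate controls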
STAT1 inh: STAT1 signaling inhibition; AID 920; 200,000 tested, 0.35% active; inhibition, % at 5.5 µM; NIH 3T3 STAT1-luciferase reporter, IFN-gamma, luminescence;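 active = inhibition above a set limit, the mean inhibition across all tested compounds plus 3 SD, cut at about 34% in these data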;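 note: 0% = IFN-gamma with DMSO and 100% = IFN-gamma with 300 µM nifuroxazide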
STAT3 blocker: reduces IL-6 driven STAT3 reporter signal; U3A cells, IL-6 STAT3-luciferase reporter, luminescence; host cell line lacks STAT1; inhibition, % at 5.5 µM; 190,000 tested, 0.89% active;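 active = inhibition above the mean inhibition across all screened compounds plus 3 SD, cut at about 44% in these data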;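 note: 0% = DMSO only wells and 100% = 100 µM nifuroxazide control wells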
PPC-1+TRAIL kill: kills PPC-1 cancer cells in the presence of TRAIL; 220,000 tested, 0.41% active; PPC-1 cells + TRAIL, ATPLite viability luminescence; cell killing (% activity), % at 4 µM or 5 µM;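 active = cell killing above 50% in the first pass at 4 µM, then a duplicate retest at 5 µM averaging 50% or more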;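 note: plate controls were cells with TRAIL plus DMSO for no effect and medium-only wells lacking cells for full effect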
* marks the source's active call; other numbers are inactive results; x = not tested or not shown. The list is not random: actives were taken first. Their share in the collection is about 1.8%.

SMILES	STAT3 act	TRAIL sens C8	STAT1 inh	STAT3 blocker	PPC-1+TRAIL kill
COc1cc(/C=N/NC(=O)c2ccccc2)ccc1O	99	6	-22	3	32
CCn1c(SCC(=O)NC(=O)c2ccccc2OC)nc2ccccc21	x	9	x	x	x
CC(C)(C)NC(=O)C(C1CC1)n1c(=O)c(-c2ccco2)nc2ccccc21 (stereo not given)	x	1	x	x	x
O=C(CSc1nnc(-c2ccncc2)o1)Nc1cc(F)ccc1F	x	4	x	x	x
CC1(C)Cc2c(sc(NC(=O)COc3cccc4ccccc34)c2C#N)C(C)(C)N1	x	85*	x	x	4
COc1ccc(C)c2sc(N(CCCN(C)C)C(=O)c3ccc(S(=O)(=O)N4CCc5ccccc5C4)cc3)nc12	x	93*	x	x	x
C/C(=N\Nc1ccc(F)cc1F)c1ccc(F)cc1	86	x	-14	20	24
O=C(NCc1ccoc1)c1ccc(NC(=O)c2ccccc2Cl)cc1	133*	9	7	-31	6
Cc1cc(O)ccc1-c1cccc2nccn12	x	-2	x	x	x
Cc1nc2cc(NC(=O)Nc3cccc([N+](=O)[O-])c3)ccc2n1C	x	59*	x	x	x
CCCNC(=O)C1(C)CCN(C(=O)c2ccc(OC)cc2OC)C1 (stereo not given)	x	-8	x	x	x
COc1ccccc1C=C1CCc2ccccc2C1=O	x	77*	x	x	x
C/C(=N\NC(=O)c1ccc(O)cc1)c1ccc2c(c1)OCCO2	x	0	x	x	x
O=C1NC[C@H](CCCCN2C[C@H](Cc3ccccc3)N(CCC3CCCCC3)C(=O)C2=O)N(CCc2ccc(O)cc2)C1=O	x	-7	x	x	x
CCN(CC)C(=O)c1ccc(/C=C/c2c[nH]c3ccccc23)[n+](C)c1	117	3	-3	-14	12
CCCc1cc(C(=O)N/N=C/c2ccc(CC)s2)c2ccccc2n1	108	51*	-2	0	12
Cc1onc(-c2ccccc2Cl)c1C(=O)O/N=C(\N)c1cccc([N+](=O)[O-])c1	x	88*	x	x	x
Cn1nc(-c2ccc(Cl)cc2)nc2c(=O)n(C)c(=O)nc1-2	43	x	88*	74*	48
Cc1ccsc1/C=N/Nc1nc2ccccc2s1	144*	25	-82	-59	21
CCOc1ccc2[nH]c3c(N4CCN(C(=O)c5ccco5)CC4)ncnc3c2c1	x	16	x	x	-13
CCc1nnc(NC(=O)CSc2ccc(-c3nc4ccc(C)cc4[nH]3)cn2)s1	100	54*	-16	0	24
Cc1ccccc1Nc1nnc(SCC2CCCCO2)s1 (stereo not given)	100	41	-30	-2	40
COc1cc(-c2c(C#N)c(N)nc3c2c(C)nn3-c2ccc(C)c(C)c2)cc(OC)c1OC	135*	14	6	-34	8
Cn1nnc(NC(=O)c2ccc3ccccc3c2)n1	90	19	-9	15	4
COc1ccc(/C=C/C(=O)c2ccc3c(c2)OCO3)c(OC)c1	98	56*	-33	7	49
SMILES	STAT3 act	TRAIL sens C8	STAT1 inh	STAT3 blocker	PPC-1+TRAIL kill
c1ccc(-c2ccccc2-c2nc(-c3cccnc3)no2)cc1	97	-2	0	5	-9
Oc1ccc(CCNc2c3ccccc3nc3ccccc23)cc1O	x	71*	x	x	x
CCCN(CCC)CCNC(=O)c1cc2c(-c3ccc(Cl)cc3)nn(C)c2s1	x	39	x	x	x
COC(=O)c1c(NC(=O)c2ccc(OC(C)C)cc2)sc2c1CC(C)(C)NC2(C)C	x	72*	-5	x	23
COC1=C(C)C(=O)C2=C(C1=O)C1C3CC4=C(C(=O)C(OC)=C(C)C4=O)C(CNC(=O)C(C)=O)N3C(C#N)C(C2)N1C (stereo not given)	x	86*	x	x	x
OC(CN1CCN(Cc2ccccc2)CC1)c1ccc(F)cc1 (stereo not given)	92	-4	-1	8	58*
COc1ccc(NC(=O)CC(C)NCCCN2CCCC2=O)cc1 (stereo not given)	x	6	x	x	x
CCC(C)N1CCN(S(=O)(=O)Cc2ccccc2)CC1 (stereo not given)	x	-2	x	x	x
COc1ccc(C2C(C(=O)N3CCN(c4ccccc4F)CC3)c3ccccc3C(=O)N2C)cc1 (stereo not given)	96	67*	-1	8	5
CSc1ccc(/C=C(\C(=O)O)c2ccc(S(=O)(=O)N3CCCC3)s2)cc1	x	-15	x	x	x
CCCc1nn(C)c(C(=O)Nc2cccc(Cl)c2)c1Cl	79	-3	-21	28	51*
COc1cc(CNc2ncnc3c2ncn3[C@H]2CN(CCc3ccccc3)C[C@@H](CO)O2)cc(OC)c1OC	x	-25	x	x	x
Cc1ccc(C(=O)OCC(=O)NCc2ccccc2)s1	x	3	x	x	x
COc1ccc(C(=O)/C(C#N)=N/Nc2ccc([N+](=O)[O-])cc2)cc1	54	40	37*	59*	47
CN(C)c1nc(Nc2ccc(Cl)cc2)nc(OCC#N)n1	136*	6	14	-37	7
CN(C)c1ccc(NC(=O)c2cccc(C(=O)Nc3ccc(N(C)C)cc3)n2)cc1	97	53*	-21	7	34
CC1CCCC(C)N1C(=O)CSc1nc2ccccc2s1 (stereo not given)	133*	8	-3	-39	6
Cc1ccc(C(=O)O/N=C(\N)Cc2cccs2)c(Cl)c1	x	96*	x	x	x
Cc1c(Cl)cccc1NC(=S)N=Nc1c(O)n(CN2CCOCC2)c2ccccc12	102	-4	7	2	53*
O=C1OC(c2ccccc2)Cc2cc(C(=O)N3CCN(c4ccc(F)cc4)CC3)ccc21 (stereo not given)	x	18	x	x	x
Cc1ccc(Cl)c2c1NC(=O)C2(O)CC(=O)c1ccccc1O (stereo not given)	133*	1	5	-34	-10
COC(=O)[C@@]12C[C@@H](CC(=O)NCc3cccc4ccccc34)C(=O)N(CCc3ccc(OC)c(OC)c3)C1=CCC(C)(C)C2	x	19	x	x	x
CCc1ccc([C@H]2[C@@H]3C(=O)C[C@@H]4C(=O)N(Cc5ccccc5)C(=O)[C@@H]4[C@@H]3CN2S(=O)(=O)c2ccc(C)cc2)cc1	x	-7	x	x	x
CCOC(=O)Cn1c(C)c(C#N)c2ccccc21	105	1	5	0	2
COc1ccc(C(=O)N/N=C/c2ccccc2OC(=O)c2ccccc2)cc1	x	47	x	x	x
SMILES	STAT3 act	TRAIL sens C8	STAT1 inh	STAT3 blocker	PPC-1+TRAIL kill
CCOC(=O)CCCCC(=O)c1[nH]c(=O)[nH]c1CSc1nnc2c3cc(Br)ccc3n(C)c2n1	134*	x	-7	-36	26
COc1ccccc1/C=C/C1(C(=O)NC2CCCC2)CC(=O)N1c1ccc(C)cc1 (stereo not given)	104	60*	0	-1	10
COc1ccccc1CN1CC(C(=O)NCCn2ccc(C)n2)CCC1=O (stereo not given)	x	3	x	x	x
COc1cc2c3c(cccc3c1)C(=O)N(CCN1CCCC1)C2=O	x	44	x	x	x
CCOC(=O)C1=C(O)/C(=C/c2cn(CC(=O)NCC3CCCO3)c3ccccc23)SC1=Nc1ccc(C)cc1 (stereo not given)	100	57*	-9	3	x
CCOC(=O)[C@]12CCCC=C1N(CCC1=CCCCC1)C(=O)[C@H](CC(=O)NCc1ccc(OC)c(OC)c1)C2	x	6	x	x	x
O=C1CC(c2ccccc2)Cc2nc(N3CCc4ccccc43)ncc21 (stereo not given)	104	-9	-2	-4	x
CCOc1cc(C(=O)O/N=C(\N)c2ccc([N+](=O)[O-])cc2)cc(OCC)c1OCC	86	37	0	22	-23
Cc1ccc(-c2nc3cc(Cl)ccc3o2)cc1	135*	31	-65	-40	-12
O=C(CN(c1cccc(C(F)(F)F)c1)S(=O)(=O)c1ccc(Cl)c([N+](=O)[O-])c1)NCc1ccccc1Cl	103	2	4	-1	66*
CN(C)c1ccc(/C=N/n2ncc3ccccc32)cc1	95	51*	-55	12	43
COc1ccc(C2=Nc3cccc4cccc(c34)N2)cc1	135*	-17	6	-30	10
N/C(=N\OC(=O)c1cccc(Br)c1)c1ccccn1	x	77*	x	x	x

Assay outcomes deposited in PubChem by several laboratories.
